Test results reported in ChEMBL document CHEMBL3124904, “Second-generation derivatives of the eukaryotic translation initiation inhibitor pateamine A targeting eIF4A as potential anticancer agents” (Bioorg Med Chem, 2014).
Calls of active or inactive are those of the source. No cut-off for these calls is given here.

How the values were obtained:
[1] = biological target: T1, DNA polymerase subunit gamma-1 (Homo sapiens, UniProt P54098); assay: Inhibition of DNA polymerase-gamma (unknown origin) assessed as incorporation of Br(d)UTP by colorimetric analysis
T1 sequence (P54098 whole entry): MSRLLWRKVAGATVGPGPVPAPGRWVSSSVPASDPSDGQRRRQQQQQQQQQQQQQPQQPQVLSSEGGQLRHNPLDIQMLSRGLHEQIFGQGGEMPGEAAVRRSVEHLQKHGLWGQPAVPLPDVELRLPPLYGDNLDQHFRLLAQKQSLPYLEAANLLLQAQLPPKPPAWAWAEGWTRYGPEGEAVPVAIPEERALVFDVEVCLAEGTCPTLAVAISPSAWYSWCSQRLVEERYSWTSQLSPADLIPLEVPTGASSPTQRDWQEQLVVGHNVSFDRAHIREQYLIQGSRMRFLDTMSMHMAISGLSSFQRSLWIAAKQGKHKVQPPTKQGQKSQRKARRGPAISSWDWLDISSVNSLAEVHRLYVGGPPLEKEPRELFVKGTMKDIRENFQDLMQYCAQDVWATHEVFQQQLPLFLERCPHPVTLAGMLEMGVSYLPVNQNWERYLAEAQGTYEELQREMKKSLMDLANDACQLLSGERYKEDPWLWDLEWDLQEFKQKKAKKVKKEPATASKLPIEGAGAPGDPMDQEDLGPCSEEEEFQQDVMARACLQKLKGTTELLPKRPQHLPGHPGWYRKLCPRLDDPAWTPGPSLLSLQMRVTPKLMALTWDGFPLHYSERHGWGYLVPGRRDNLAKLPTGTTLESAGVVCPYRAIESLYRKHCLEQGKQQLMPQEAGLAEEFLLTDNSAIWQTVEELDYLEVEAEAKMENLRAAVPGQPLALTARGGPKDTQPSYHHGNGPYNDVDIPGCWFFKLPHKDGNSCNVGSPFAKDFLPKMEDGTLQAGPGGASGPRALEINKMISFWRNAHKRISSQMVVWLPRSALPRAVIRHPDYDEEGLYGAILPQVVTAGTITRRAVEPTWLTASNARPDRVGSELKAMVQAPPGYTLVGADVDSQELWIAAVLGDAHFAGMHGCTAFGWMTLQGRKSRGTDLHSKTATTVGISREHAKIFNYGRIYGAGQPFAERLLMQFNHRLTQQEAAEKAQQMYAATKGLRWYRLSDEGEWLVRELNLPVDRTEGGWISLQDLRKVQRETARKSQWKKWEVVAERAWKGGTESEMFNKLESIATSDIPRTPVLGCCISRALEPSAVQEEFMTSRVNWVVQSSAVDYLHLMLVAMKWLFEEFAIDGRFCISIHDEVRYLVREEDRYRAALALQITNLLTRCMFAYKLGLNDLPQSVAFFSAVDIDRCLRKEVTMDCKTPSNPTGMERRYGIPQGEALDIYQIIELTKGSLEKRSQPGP

[2] = Dissociation constant, pKa of the compound; type: physicochemical
[3] = Half life in RPMI media at 10 uM by HPLC analysis in presence of fetal bovine serum; type: ADME; settings: cattle
Summary of the method: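 Compound added from DMSO stock to pre-heated RPMI 1640 (1.8 mL) plus 0.2 mL human AB male serum or FBS, or to 2 mL RPMI alone, at final 1 or 10 μM. Samples analysed by HPLC at pH 9.5 (formic acid/ammonia in acetonitrile/water), with conversion taken from the substrate/internal standard peak ratio. Run in triplicate; half-lives ± SD.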

[4] = Antiproliferative activity against human Jurkat T cells assessed as DNA synthesis level after 24 hrs by thymidine incorporation assay; type: functional, cell-based
Summary of the method: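 Cells kept at 37 °C, 5% CO2 with penicillin-streptomycin and 10% FBS. Adherent lines seeded at 2000 cells/well and left to recover overnight; Jurkat seeded at 5000 cells/well with no recovery period. Compound added in DMSO (0.1% final, vehicle-only control) at 0.001–100 nM over 10 wells. DNA synthesis read out after 24 h. Mean IC50 from at least 3 independent assays.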

[5] = organism: Oryctolagus cuniculus; assay: Inhibition of cap-independent HCV-IRES-induced translation in rabbit reticulocyte lysate at 500 nM after 1.5 hrs by luciferase reporter gene assay; type: functional
Summary of the method: (§1)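 Capped bicistronic reporter mRNA: cap-dependent firefly luciferase first cistron, HCV IRES-driven Renilla second cistron. Transcribed in vitro with SP6 from the BamHI-linearised plasmid. 200 ng RNA translated in rabbit reticulocyte lysate with 70 mM KCl, 2 mM DTT, RNasin and compound in DMSO (5% v/v final), 30 °C for 1.5 h. Dual luciferase readout. Duplicates, 4 independent assays, mean IC50 by curve fit.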

[6] = Binding affinity to eIF4A1/2 in rabbit reticulocyte lysate assessed as inhibition of cap-dependent translation after 1.5 hrs by dual luciferase reporter gene assay; parameters: species or system Oryctolagus cuniculus; summary of the method: as §1
[7] = Selectivity ratio of IC50 for MEF to IC50 for human Jurkat T cells; type: cell-based; settings: mouse (MEF) and human (Jurkat T cells), read-out: Ratio IC50

SMILES: CC(/C=C/C(C)=C/[C@@H]1Cc2nc(cs2)CCCCC(=O)O[C@@H](C)C/C(C)=C/C=C\C(=O)O1)=C\CN(C)C
- IC50 [1]: 3000 nM
- pKa [2]: 11
- t1/2 [3]: 12.5 h
- IC50 [4]: 3 nM
- inhibition [5]: inactive
- IC50 [6]: 21.5 nM
- selectivity ratio [7]: 5
